{"data": "Results pooled from the literature", "effect on": "metabolic stability", "matrix": "liver microsomes", "note": "Compare with care: the assays were run in different laboratories."}
{"Compound": "O=C(C1CCSCC1)N1CC(=O)N2CCc3ccccc3[C@@H]2C1", "test system": "mouse", "conditions": "0.1 µM, pH 7.4", "microsomal CLint": "324 µL/min/mg"}
{"Compound": "CCOC(=O)C1=C(C)N/C(=C/c2cc(C)n(Cc3ccc(C(F)(F)F)cc3)c2C)C1=O", "test system": "mouse", "conditions": "1 µM", "microsomal CLint": "103 µL/min/mg"}
{"Compound": "Cc1cc(NC(=O)Nc2ccc3c(c2)OC(F)(F)O3)cc(C(F)(F)F)n1", "test system": "mouse", "microsomal CLint": "36 µL/min/mg"}
{"Compound": "CCN(CC)CCNC(=O)c1c(C)[nH]c(/C=C2\\C(=O)Nc3ccc(F)cc32)c1C", "test system": "mouse", "conditions": "1 µM, pH 7.4", "microsomal CLint": "54 µL/min/mg"}
{"Compound": "O=C(Nc1ccc2c(c1)B(O)OC2)Nc1ccc(F)c(C(F)(F)F)c1", "test system": "mouse", "microsomal CLint": "34 µL/min/mg"}
{"Compound": "Clc1ccc(COc2cncc(-c3cnn(C4CCNCC4)c3)c2)c(Cl)c1", "test system": "mouse", "microsomal CLint": "28.9 µL/min/mg"}
{"Compound": "Oc1ccc(-c2nc(N3CCC(c4ccccn4)C3)c3ccccc3n2)cc1 (stereo not shown)", "test system": "mouse", "microsomal CLint": "388 µL/min/mg"}
{"Compound": "CCOC(=O)c1c(-c2cccc(Cl)c2)[nH]c2cc(OC)ccc2c1=O", "test system": "female CD-1 mouse", "conditions": "19.8 µM, pH 7.4", "microsomal CLint": "> 15 µL/min/mg"}
{"Compound": "CCOc1ccc2ccc(=O)oc2c1", "test system": "mouse", "conditions": "1 µM, pH 7.4", "microsomal CLint": "522 µL/min/mg"}
{"Compound": "c1ccc(CN2CCN(c3nc(-c4ccccn4)nc4ccccc34)CC2)cc1", "test system": "mouse", "microsomal CLint": "393 µL/min/mg"}
{"Compound": "CCOC(=O)c1c(-c2cccc(Br)c2)[nH]c2cc(OC)c(F)cc2c1=O", "test system": "female CD-1 mouse", "conditions": "19.8 µM, pH 7.4", "microsomal CLint": "< 4 µL/min/mg"}
{"Compound": "Cc1cc(Nc2ccc(S(F)(F)(F)(F)F)cc2)n2nc(C(C)(F)F)nc2n1", "test system": "mouse", "conditions": "1 µM, pH 7.4", "microsomal CLint": "< 10 µL/min/mg"}
{"Compound": "Cc1cccc(N2CCN(c3nc(-c4ccccn4)nc4ccccc34)CC2)n1", "test system": "mouse", "microsomal CLint": "513 µL/min/mg"}
{"Compound": "Cc1cc(Nc2ccc(S(F)(F)(F)(F)F)cc2)n2ccnc2n1", "test system": "mouse", "microsomal CLint": "30 µL/min/mg"}
{"Compound": "CCOC(=O)c1c(-c2cccc(Oc3ccccc3)c2)[nH]c2cc(OC)c(F)cc2c1=O", "test system": "female CD-1 mouse", "conditions": "19.8 µM, pH 7.4", "microsomal CLint": "> 15 µL/min/mg"}
{"Compound": "Cc1cc(Nc2ccc(C(F)(F)F)cc2)n2nc(C(F)(F)F)nc2n1", "test system": "mouse", "conditions": "1 µM, pH 7.4", "microsomal CLint": "< 10 µL/min/mg"}
{"Compound": "c1ccc(C2CCN(c3nc(-c4ccco4)nc4ccccc34)C2)nc1 (stereo not shown)", "test system": "mouse", "microsomal CLint": "539 µL/min/mg"}
{"Compound": "Cc1cc(Nc2ccc(C(F)(F)F)cc2)n2nc(C(C)(F)F)nc2n1", "test system": "mouse", "conditions": "1 µM, pH 7.4", "microsomal CLint": "< 10 µL/min/mg"}
{"Compound": "N#CC1CCCN(c2nc(-c3ccccn3)nc3ccccc23)C1 (stereo not shown)", "test system": "mouse", "microsomal CLint": "93 µL/min/mg"}
